Screens deposited in PubChem BioAssay by several laboratories.
EphB4 ephrin blk = EphB4-ephrin-B2 interaction antagonists, primary screen, biochemical, TNYL-RAW peptide probe, fluorescence polarization | EphB4 LBD / TNYL-RAW-Alexa532 peptide | inhibition, % at 7 µM | 97,000 compounds, 0.15% hits | AID 720, 2007;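 active = inhibition above the screen-wide mean inhibition plus 3 SD, cut at about 15% in these data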;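 also: 0% = DMSO wells and 100% = excess unlabeled TNYL-RAW peptide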
Rev-RRE block = HIV-1 Rev-RRE binding inhibitors, primary screen, biochemical, FRET, protein-RNA interaction; P05866; Rev peptide-RRE RNA binding; inhibition, % at 8 µM; 97,000 compounds, 0.79% hits;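 active = inhibition above the screen-wide mean plus 3 SD, cut at about 35% in these data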;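 also: 0% = median DMSO wells and 100% = median Neomycin B control wells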
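Assay system: Labelled RRE RNA duplex and labelled Rev peptide | Times: 5 min preincubation and 15 min binding, 25 °C | Detection: FRET, ex 480 nm, em 540 and 671 nm | Evaluation: % inhibition of FRET ratio versus controls | Benchmarks: DMSO wells as 0% and neomycin B wells as 100% inhibition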
PLK1 inh = human PLK1 kinase inhibitors, primary screen, biochemical, TR-FRET. inhibition, % at 10 µM. recombinant PLK1 kinase, TR-FRET peptide phosphorylation. 97,000 compounds, 0.53% hits. AID 619, 2007. Serine/threonine-protein kinase PLK1 (Homo sapiens), P53350;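 active = inhibition of 50% or more in the single-concentration screen; inactive = inhibition below 50%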;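 also: 0% = DMSO max control and 100% = H-89 dihydrochloride min control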
Plk1 PBD FP = Plk1 polo box domain binding inhibitors, primary screen, biochemical, fluorescence polarization | Plk1 PBD phosphopeptide binding | inhibition, %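 (tested at about 20 µM)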 | 97,000 compounds, 0.13% hits; in the data active = inhibition above about 34%, passing the limit was not always enough
PTPN22 inh 2 = PTPN22 phosphatase inhibitors, primary screen, biochemical, DiFMUP fluorescence, 2 µM; Tyrosine-protein phosphatase non-receptor type 22 (Homo sapiens), Q9Y2R2; recombinant LYP catalytic domain; inhibition, % at 2 µM; 96,000 compounds, 0.21% hits;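 active = inhibition at 2 µM at or above a set limit, the screen mean plus 3 SD, cut at about 24% in these data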;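 also: 0% = DMSO with enzyme and 100% = enzyme fully blocked by orthovanadate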
Target sequence (Q9Y2R2 whole entry, looked up, the tested form may be a part): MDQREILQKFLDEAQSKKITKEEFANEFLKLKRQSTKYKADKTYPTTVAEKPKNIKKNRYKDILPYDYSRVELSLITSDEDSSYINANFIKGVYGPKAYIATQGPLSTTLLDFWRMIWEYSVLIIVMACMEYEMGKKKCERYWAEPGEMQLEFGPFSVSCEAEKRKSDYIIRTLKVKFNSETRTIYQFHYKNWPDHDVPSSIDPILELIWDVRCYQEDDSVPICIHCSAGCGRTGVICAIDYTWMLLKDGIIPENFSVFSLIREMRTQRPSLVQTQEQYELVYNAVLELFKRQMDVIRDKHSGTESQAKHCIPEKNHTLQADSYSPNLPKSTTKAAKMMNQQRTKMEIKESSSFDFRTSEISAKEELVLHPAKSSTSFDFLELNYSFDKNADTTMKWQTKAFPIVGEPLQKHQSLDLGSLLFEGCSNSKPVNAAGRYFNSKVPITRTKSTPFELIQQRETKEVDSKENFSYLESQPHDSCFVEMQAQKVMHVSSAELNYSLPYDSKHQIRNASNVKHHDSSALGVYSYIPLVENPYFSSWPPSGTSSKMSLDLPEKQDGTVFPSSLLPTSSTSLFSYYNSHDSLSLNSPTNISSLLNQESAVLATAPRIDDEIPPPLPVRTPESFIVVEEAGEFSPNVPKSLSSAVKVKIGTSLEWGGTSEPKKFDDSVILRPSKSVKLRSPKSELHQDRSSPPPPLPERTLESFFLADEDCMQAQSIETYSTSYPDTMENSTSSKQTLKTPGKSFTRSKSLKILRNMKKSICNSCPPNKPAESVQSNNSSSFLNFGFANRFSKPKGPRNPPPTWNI
LYP act = LYP phosphatase activators, primary screen, biochemical, DiFMUP fluorescence, 2 µM; Tyrosine-protein phosphatase non-receptor type 22 (Homo sapiens), Q9Y2R2; recombinant LYP; 0 = plate median, 100 = signal doubled; activation, % at 2 µM; 96,000 compounds, 0.11% hits; AID 697, 2007;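 active = activation at 2 µM above a set limit, the mean plus 5 SD, cut at about 37% in these data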
Numbers without * were called inactive; [ ] = dose if it differs, or a comment. Only some compounds are listed: those with a hit (about 1.8% of all), similar ones and a draw of the others.

Screening CCNC(=S)NNC(=O)c1csc2ccccc12 returned EphB4 ephrin blk 4, Rev-RRE block 6, PLK1 inh -19, Plk1 PBD FP -24, PTPN22 inh 2 12 and LYP act -9.
`c1ccc(Cn2nnc3c(NCC4CCCO4)ncnc32)cc1` (stereo not drawn) gave EphB4 ephrin blk -3, Rev-RRE block 3, PLK1 inh -11, Plk1 PBD FP -18, PTPN22 inh 2 3 and LYP act -5.
O=S(=O)(N/N=C\c1ccc2c(c1)OCO2)c1ccc(Cl)cc1 was read as EphB4 ephrin blk -1, Rev-RRE block -2, PLK1 inh -1, Plk1 PBD FP 24, PTPN22 inh 2 -7 and LYP act 13.
Screening CCCCCCc1cc2cc(C(=O)NCc3ccccc3)c(=N)oc2cc1O returned EphB4 ephrin blk -7, Rev-RRE block 104*[fluorescence artefact?], PLK1 inh -16, Plk1 PBD FP -19, PTPN22 inh 2 8 and LYP act -8.
CCCCNC(=O)CS(=O)Cc1nc(-c2cccc(Cl)c2)oc1C (stereo not drawn) was read as EphB4 ephrin blk 2, Rev-RRE block 7, PLK1 inh 65* and Plk1 PBD FP -1.
`N#Cc1c(-c2ccco2)cc(-c2cccnc2)nc1N` gave EphB4 ephrin blk 0, Rev-RRE block 14, PLK1 inh 55*, Plk1 PBD FP 36, PTPN22 inh 2 -1 and LYP act -1.
For CSc1ccccc1C(=O)Nc1cccc(C(C)O)c1 (stereo not drawn) the results were EphB4 ephrin blk -4, Rev-RRE block 3, PLK1 inh -17, Plk1 PBD FP 4, PTPN22 inh 2 -11 and LYP act 10.
`Nc1[nH]nc2nc(N3CCOCC3)nc(-c3ccccc3)c12` gave EphB4 ephrin blk -6, Rev-RRE block 9, PLK1 inh 68*, Plk1 PBD FP -7, PTPN22 inh 2 9 and LYP act -9.
For OCCCc1nc2n(n1)C(c1ccccc1)C=C(c1ccccc1)N2 (stereo not drawn) the results were EphB4 ephrin blk 5, Rev-RRE block 30, PLK1 inh -14, Plk1 PBD FP -7, PTPN22 inh 2 -5 and LYP act 2.
For CCOC(=O)n1c(=O)oc2cc(S(=O)(=O)N3CCCCC3)ccc21 the results were EphB4 ephrin blk 7, Rev-RRE block 1, PLK1 inh -7, Plk1 PBD FP 0, PTPN22 inh 2 8 and LYP act -10.
Screening Cc1ccc(C2C(C#N)=C(N)SC(N)=C2C#N)o1 returned EphB4 ephrin blk 0, Rev-RRE block 92*[fluorescence artefact?], PLK1 inh -16, Plk1 PBD FP -14, PTPN22 inh 2 -3 and LYP act 3.
`Cc1nnc2sc(-c3ccc(NC(=O)c4ccc(-c5ccc(Cl)cc5Cl)o4)cc3)nn12` gave EphB4 ephrin blk -6, Rev-RRE block 19, PLK1 inh -19, Plk1 PBD FP -10, PTPN22 inh 2 32* and LYP act -32.
`CC(=O)Nc1nonc1NC(C)=O` gave EphB4 ephrin blk 11, Rev-RRE block 10, PLK1 inh -4, Plk1 PBD FP -32, PTPN22 inh 2 5 and LYP act -6.
Oc1[nH]c2ccccc2c1N=Nc1nc2ccccc2s1 was read as EphB4 ephrin blk 15*, Rev-RRE block 33, PLK1 inh -16, Plk1 PBD FP -8, PTPN22 inh 2 3 and LYP act -5.
`c1ccc(-c2cc(-c3nnc4n3N=C(c3ccc5ccccc5c3)CS4)[nH]n2)cc1` gave EphB4 ephrin blk 3, Rev-RRE block 5, PLK1 inh -10, Plk1 PBD FP 2, PTPN22 inh 2 30* and LYP act -26.
For CC(O)c1cccc(NC(=O)CCC(=O)O)c1 (stereo not drawn) the results were EphB4 ephrin blk 19*, Rev-RRE block 0, PLK1 inh -10, Plk1 PBD FP 0, PTPN22 inh 2 9 and LYP act -8.
CC(=O)N1C(=O)C(=C2C=C(C)OC(C)=C2)c2ccccc21 was read as EphB4 ephrin blk -1, Rev-RRE block 110*[fluorescence artefact?], PLK1 inh -11, Plk1 PBD FP -27, PTPN22 inh 2 0 and LYP act -2.
Screening CCOc1cc(C)c(C(C)C)cc1S(=O)(=O)NCc1ccccn1 returned EphB4 ephrin blk -11, Rev-RRE block 0, PLK1 inh -1, Plk1 PBD FP 12, PTPN22 inh 2 5 and LYP act -6.
COc1ccc2c(c1)CCc1c(C(=O)NCCCn3ccnc3)noc1-2 was read as EphB4 ephrin blk -4, Rev-RRE block 3, PLK1 inh -5, Plk1 PBD FP 31, PTPN22 inh 2 -8 and LYP act 6.
For O=C(Nc1cccc(O)c1)c1cc(S(=O)(=O)N2CCCC2)ccc1Cl the results were EphB4 ephrin blk -7, Rev-RRE block -1, PLK1 inh -12, Plk1 PBD FP -4, PTPN22 inh 2 -10 and LYP act 8.
Cc1ccc(Cn2c(SCCN3CCCCC3)nc3c2c(=O)n(C)c(=O)n3C)cc1 was read as EphB4 ephrin blk 16*, Rev-RRE block 12, PLK1 inh -19, Plk1 PBD FP -17, PTPN22 inh 2 -8 and LYP act 6.
Screening O=C(Nc1ccc(N2CCOCC2)cc1)c1ccc2nc(-c3ccco3)c(-c3ccco3)nc2c1 returned EphB4 ephrin blk 6, Rev-RRE block 3, PLK1 inh -11, Plk1 PBD FP 35, PTPN22 inh 2 -3 and LYP act 6.
CCCCN(CCCC)S(=O)(=O)c1ccc(NC(=O)Cc2cccs2)cc1 was read as EphB4 ephrin blk 0, Rev-RRE block 18, PLK1 inh -33, Plk1 PBD FP -34, PTPN22 inh 2 0 and LYP act -3.
For O=C(O)CCN1C(=O)/C(=C/c2ccc(-c3nc4ccccc4s3)o2)SC1=S the results were EphB4 ephrin blk 2, Rev-RRE block 34, PLK1 inh -17, Plk1 PBD FP -43, PTPN22 inh 2 24* and LYP act -22.
Screening CCc1ccc(C2C(C#N)=C(N)SC(N)=C2C#N)cc1 returned EphB4 ephrin blk -11, Rev-RRE block 41*, PLK1 inh -13, Plk1 PBD FP -6, PTPN22 inh 2 -6 and LYP act 6.
COc1ccc(OC)c2c1C(=O)c1ccccc1C2=O was read as EphB4 ephrin blk -2, Rev-RRE block 75*[fluorescence artefact?], PLK1 inh -14, Plk1 PBD FP 32, PTPN22 inh 2 6 and LYP act -3.
